Legend:
Cryptosporidium parvum [1] = test: Antiparasitic activity against Cryptosporidium parvum SPL infected in human HCT8 cells incubated for 48 hrs by FITC/DAPI staining based fluorescence assay; assay type: functional, organism-based; conditions: HCT-8, 48 h
Procedure, shortened: (§1)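 HCT-8 cells seeded at 2750 cells/well and dosed 24 h later with pure compounds (11-point 1:3 serial dilution, final top 25 μM), then infected with excysted oocysts at 3125 oocysts/well. Incubated 48 h at 37 °C, 5% CO2, then fixed in 4% paraformaldehyde. Parasites stained with FITC-Vicia villosa lectin and host nuclei with DAPI, imaged at 10×. Parasite spot counts and host nuclei counts taken relative to DMSO-treated wells.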

[2] = Cytotoxicity against human HepG2 cells assessed as decrease in cell viability after 72 hrs by CellTiter-Glo reagent based luminescence assay
Procedure, shortened: (§2)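 Compounds prespotted as a 1:3 dilution series, top 40 μM. Cells seeded at 375 cells/well for HEK293T and 700 cells/well for HepG2, then incubated 72 h at 37 °C, 5% CO2. Viability read as CellTiter-Glo luminescence, normalized to DMSO- and puromycin-treated wells. CC50 obtained from a four-parameter nonlinear regression fit.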

HCT-8 = test: Cytotoxicity against human HCT8 cells; assay type: cell-based; procedure, shortened: as §1
Cryptosporidium parvum [3] = test: Antiparasitic activity against Cryptosporidium parvum BGF infected in human HCT8 cells incubated for 48 hrs by FITC/DAPI staining based fluorescence assay; assay type: functional, organism-based; conditions: HCT-8, 48 h; procedure, shortened: as §1
[4] = Cytotoxicity against human HEK293T cells assessed as decrease in cell viability after 72 hrs by CellTiter-Glo reagent based luminescence assay; set-up: species or system HEK-293T; procedure, shortened: as §2

Row | EC50 (Cryptosporidium parvum [1]) | EC50 (Cryptosporidium parvum [3]) | Compound | CC50 at 72 h [2] | EC50 (HCT-8) | CC50 at 72 h [4]
1 | 2.7 µM | 2.8 µM | C/C=C(\C)C(=O)O[C@H]1[C@H](O)[C@@H](C(=O)OC)O[C@@H]2C[C@H]3O[C@@H](n4cnc5c(N)ncnc54)[C@H](O)[C@H]3O[C@]21O | > 40 µM | > 25 µM | > 40 µM
2 | 16 µM | 21 µM | C/C=C(\CO)C(=O)O[C@H]1[C@H](O)[C@@H](C(=O)OC)O[C@@H]2C[C@H]3O[C@@H](n4cnc5c(N)ncnc54)[C@H](OC)[C@H]3O[C@]21O | > 40 µM | > 25 µM | > 40 µM
3 | 24 µM | 18 µM | COC(=O)[C@H]1O[C@@H]2C[C@H]3O[C@@H](n4cnc5c(N)ncnc54)[C@H](O)[C@H]3O[C@@]2(O)[C@@H](O)[C@@H]1O | > 40 µM | > 25 µM | > 40 µM
4 | 0.17 µM | 0.15 µM | C/C=C(\CO)C(=O)O[C@@H]1[C@@H](C(=O)OC)O[C@@H]2C[C@H]3O[C@@H](n4cnc5c(N)ncnc54)[C@H](OC)[C@H]3O[C@@]2(O)[C@@H]1O | 24 µM | 0.14 to 0.18 µM | > 40 µM
5 | 0.005 µM | 0.0096 µM | O=c1[nH]c(=O)n([C@H]2C[C@H](O)[C@@H](CO)O2)cc1F [FLOXURIDINE] | 0.0076 µM | 0.015 to 0.038 µM | 0.0084 µM
6 | 0.6 µM | 0.55 µM | COc1ccc(C[C@H](N)C(=O)N[C@H]2[C@@H](O)[C@H](n3cnc4c(N(C)C)ncnc43)O[C@@H]2CO)cc1 [PUROMYCIN] | 0.83 µM | 6.1 to 7 µM | 0.42 µM

Row | Compound | EC50 (Cryptosporidium parvum [1]) | EC50 (Cryptosporidium parvum [3]) | CC50 at 72 h [2] | EC50 (HCT-8) | CC50 at 72 h [4]
7 | COC(=O)[C@H]1O[C@@H]2C[C@H]3O[C@@H](n4cnc5c(N)ncnc54)[C@H](OC)[C@H]3O[C@@]2(O)[C@H](O)[C@@H]1O | > 25 µM | > 25 µM | > 40 µM | > 25 µM | > 40 µM
8 | COC(=O)[C@H]1O[C@@H]2C[C@H]3O[C@@H](n4cnc5c(N)ncnc54)[C@H](OC)[C@H]3O[C@@]2(O)[C@@H](O)[C@@H]1O | 11 µM | 8.8 µM | > 40 µM | > 25 µM | > 40 µM
9 | CC(=O)Oc1ccccc1C(=O)Nc1ncc([N+](=O)[O-])s1 [NITAZOXANIDE] | 2.3 µM | 2.9 µM | > 40 µM | > 25 µM | > 40 µM
